XBP1 UPR activ = activators of adaptive XBP1 UPR arm, primary screen, cell-based, CHO-XBP1 luciferase reporter, luminescence, uHTS; IRE1-XBP1 UPR activation; percent of tunicamycin response, DMSO as zero; activation, % at 20 µM; actives 0.33% (n = 330,000);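 active = versus positive control, 20 µM dose yields 30% or more activation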;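 note: 100% = tunicamycin at 10 µg/mL and 0% = DMSO only wells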
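assay system = CHO-XBP1 luciferase reporter cells | amount = 1000 cells/well | buffer or medium = F12 plus 10% FBS | compound dosing = single point, 20 µM final compound, 1% DMSO | incubation = 16-18 h cell attachment at 37 °C, then 6 h compound exposure | detection = Steady-Glo luminescence read | controls = tunicamycin 10 µg/mL and vehicle-only wells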
Granule exo inh = LAMP-1 surface exposure blockers, TALL-104 cells – cell-based, flow cytometry, MLPCN library, primary screen; TALL-104 LAMP-1 surface exposure; cells stimulated with thapsigargin and PMA; inhibition, % at 10 µM; actives 0.66% (n = 360,000);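 active = inhibition above about 55%, limit read from the data; inconclusive = no clear call, values can overlap the other calls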
ABHD5-PLIN5 inh = ABHD5-PLIN5 interaction inhibitors, primary screen, cell lysate, split luciferase complementation, luminescence | inhibition, % at 4 µM | Perilipin-5 (Homo sapiens) + 1-acylglycerol-3-phosphate O-acyltransferase ABHD5 (Homo … | actives 0.78% (n = 360,000) | AID 602281, 2012 | Split G. princeps luciferase complementation, 4 h;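 active = inhibition above the mean inhibition across every tested compound plus 3 SD, cut at about 22% in these data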;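 note: 0% = DMSO only wells and the 100% control is not disclosed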
CHOP UPR activ = activators of apoptotic CHOP UPR arm, primary screen, cell-based, CHO-CHOP luciferase reporter, luminescence, uHTS. activation, % at 10 µM. UPR activation; percent of tunicamycin response over DMSO baseline. actives 0.34% (n = 330,000);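 active = at 10 µM dose, activation of 40% or more, normalized to positive control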;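 note: 100% = tunicamycin at 10 µg/mL and 0% = DMSO alone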
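Material: CHO-CHOP cells, stable luciferase reporter of PERK-eIF2a-CHOP signalling; quantity: 500 reporter cells seeded per well; buffer or medium: F12 medium containing 10% fetal bovine serum; compound: one dose, 10 µM in 0.5% DMSO; incubation: 6 h compound treatment, 37 °C; measured by: Steady-Glo luciferase luminescence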
Mdm2 MdmX PPI = inhibitors of human Mdm2-MdmX association, primary screen, cell-based, luminescence, split luciferase, SaOS-2, uHTS; SaOS-2 split-luciferase Mdm2/MdmX complementation; AID 485346, 2010; inhibition, % at 8 µM; actives 3% (n = 330,000);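 active = inhibition of at least 50% at 8 µM in the primary screen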
Target sequence (O15151 whole entry, looked up): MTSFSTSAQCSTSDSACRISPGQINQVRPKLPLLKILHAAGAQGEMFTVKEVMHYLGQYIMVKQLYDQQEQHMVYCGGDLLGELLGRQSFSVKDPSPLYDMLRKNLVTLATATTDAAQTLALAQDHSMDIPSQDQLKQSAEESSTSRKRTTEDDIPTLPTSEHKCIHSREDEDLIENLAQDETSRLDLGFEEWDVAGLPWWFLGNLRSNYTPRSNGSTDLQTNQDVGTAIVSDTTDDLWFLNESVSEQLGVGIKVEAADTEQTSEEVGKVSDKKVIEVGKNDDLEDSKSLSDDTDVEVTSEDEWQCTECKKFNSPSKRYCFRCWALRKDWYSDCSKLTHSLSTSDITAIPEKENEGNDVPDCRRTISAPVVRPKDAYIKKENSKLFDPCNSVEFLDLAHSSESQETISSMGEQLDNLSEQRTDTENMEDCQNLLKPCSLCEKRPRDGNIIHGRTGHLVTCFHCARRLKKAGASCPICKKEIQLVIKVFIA
Target sequence (Q00987 whole entry, looked up): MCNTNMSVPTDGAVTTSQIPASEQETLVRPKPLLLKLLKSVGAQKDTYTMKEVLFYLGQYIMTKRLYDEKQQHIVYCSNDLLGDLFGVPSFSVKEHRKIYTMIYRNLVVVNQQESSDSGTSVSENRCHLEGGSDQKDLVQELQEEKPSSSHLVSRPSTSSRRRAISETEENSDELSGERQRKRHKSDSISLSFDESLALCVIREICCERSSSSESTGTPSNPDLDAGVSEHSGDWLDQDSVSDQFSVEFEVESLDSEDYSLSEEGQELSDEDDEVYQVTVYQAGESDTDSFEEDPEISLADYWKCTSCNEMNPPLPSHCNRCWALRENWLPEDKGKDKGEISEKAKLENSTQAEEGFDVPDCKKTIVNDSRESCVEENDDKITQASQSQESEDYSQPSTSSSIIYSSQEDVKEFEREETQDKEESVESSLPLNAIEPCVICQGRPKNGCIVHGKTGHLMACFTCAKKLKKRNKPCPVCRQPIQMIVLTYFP
ABHD5-PLIN5 conf = ABHD5-PLIN5 interaction inhibitors, confirmation, biochemical, luminescence. shares compounds with ABHD5-PLIN5 inh. inhibition, % at 4 µM. actives 67% (n = 2,200); in the data active = inhibition above about 23%;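 note: 0% = DMSO vehicle wells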
HNF4 split-luc = HNF4 dimerization inhibitors, counter-screen for ABHD5-PLIN5 interaction inhibitor project, biochemical, split-luciferase complementation, luminescence. shares compounds with ABHD5-PLIN5 inh. inhibition, % at 4 µM. actives 77% (n = 2,200);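 active = mean inhibition across replicate wells exceeding the computed hit threshold, cut at about 13% in these data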;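 note: light from luciferase halves that rejoin when HNF4 fusion proteins dimerize; 0% = DMSO only wells and the 100% control is not given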
Active calls of the source: *; ? = inconclusive; · = no result shown. A selection: hits, their analogues and other compounds. The true share with any hit is near 4%.

SMILES	XBP1 UPR activ	Granule exo inh	ABHD5-PLIN5 inh	CHOP UPR activ	Mdm2 MdmX PPI	ABHD5-PLIN5 conf	HNF4 split-luc
COc1ccc(CNCCc2ccc(Cl)cc2)cc1OCc1ccccc1	0	31	9	-1	38	·	·
CCC[C@@H](CN1CCC[C@H]1CN1C(N)=NC[C@@H]1Cc1ccccc1)N1C[C@@H](Cc2ccccc2)N(CCc2ccc(Cl)c(Cl)c2)C1=N	-4	-1	29*	3	-3	11	-2
Cc1cccc(C)c1NC(=O)C(c1ccncc1)n1c(=O)c(-c2ccco2)nc2ccccc21 (configuration not stated)	·	-2	56*	·	·	23*	12
COc1ccc(N2CCCC2=N)c(OC)c1	-3	-6	9	1	11	·	·
Cc1ccc(S(=O)(=O)N2CCN(C)CC2c2ccccc2)cc1 (configuration not stated)	-1	4	12	-2	5	·	·
COc1ccc(-c2sc3cc(OC)ccc3c2-c2ccc(OCCN3CCCCC3)cc2)cc1	·	31	25*	·	·	8	-2
CSc1ccc(/C=C/C(=O)c2ccc(NC(C)=O)cc2)cc1	-4	0	25*	1	15	52*	41*
Cc1ccc(N2C(=O)[C@@H]3C(C(=O)C(c4ccccc4)c4ccccc4)=NN[C@@H]3C2=O)cc1	-3	-2	-3	1	-10	·	·
CC(/C=C/c1cccc([N+](=O)[O-])c1)=N/NC(=O)c1cccnc1	0	5	29*	3	16	20	16*
CC(=O)N1c2ccccc2NC2=C(C(=O)CCC2)C1c1ccco1 (configuration not stated)	1	4	30*	1	-13	19	37*
O=[N+]([O-])/C=C/c1cn(Cc2ccccc2)c2ccccc12	-1	18	31*	0	34	101*	99*
CC(C)[C@H](CN1CCC[C@H]1CN1C(N)=NC[C@@H]1Cc1ccccc1)N1C[C@@H](Cc2ccccc2)N(CCc2ccc(Cl)c(Cl)c2)C1=N	1	-3	36*	0	-9	23*	6
O=C(O)c1cccc(N2C(=O)C=CC2=O)c1	·	0	37*	·	·	44*	104*
CCCCC(O)(CCCC)C(=O)NN(C(=O)OCC)c1ccccc1	3	-2	-4	-2	7	·	·
C=CCn1c(SCC(=O)N2CCOCC2)nc2scc(-c3ccco3)c2c1=O	-1	-2	33*	-2	14	23*	49*
O=C(/C=C/c1ccc(-c2ccccc2[N+](=O)[O-])o1)c1ccco1	-1	46	30*	3	9	64*	48*
CC(C)(C)C(=O)c1no[n+]([O-])c1/C(=N/O)C(C)(C)C	2	-5	-1	0	3	·	·
O=C(/C=C/c1ccccc1)c1ccccc1	10	-6	35*	4	18	82*	76*
COc1ccccc1Cc1c(-c2cccc(Br)c2)nc2c(C)cc(Br)cn12	·	0	-9	·	·	·	·
O=C(COC(=O)c1cccc(F)c1)Nc1cccc(S(=O)(=O)N2CCOCC2)c1	·	-10	0	·	·	·	·
CCC(=O)NS(=O)(=O)c1cccnc1Nc1ccc(Cl)cc1	0	-6	5	1	0	·	·
c1ccc2[nH]c(SCc3cscn3)nc2c1	3	-1	2	3	-41	·	·
COc1ccc(CC(=O)n2[nH]c(=O)cc(C)c2=O)cc1OC	-1	8	42*	4	-2	65*	87*
Cc1ccc(S(=O)(=O)NC2CCCCC2)cc1C(=O)N1CCC(C(N)=O)CC1	-1	1	36*	-2	-2	6	2
Cc1ccc(S(=O)(=O)N2C[C@@]3(O)Cn4c(=O)ccc(=O)n4C[C@@]3(OC(=O)NCC3CCCCC3)C2)cc1	·	-4	37*	·	·	58*	2
SMILES	XBP1 UPR activ	Granule exo inh	ABHD5-PLIN5 inh	CHOP UPR activ	Mdm2 MdmX PPI	ABHD5-PLIN5 conf	HNF4 split-luc
O=C(/C=C/c1cccc(OCc2ccccc2)c1)c1cccnc1	5	0	36*	4	42	61*	70*
CCCCn1c(Nc2ccccc2)nc2ccccc21	0	-2	8	0	19	·	·
Cc1ccc(C2CC(c3cccs3)=NN2C(=O)c2ccc(Br)o2)cc1 (configuration not stated)	5	-2	25*	1	25	45*	58*
COc1ccc2[nH]c3c(c2c1)CCN1C(=O)C(CC(=O)NC(C)(C)C)C[C@H](C(=O)N2CCCCC2)[C@@]31CCc1ccccc1 (some centres not stated)	-2	2	7	3	28	·	·
COc1ccc([N+](=O)[O-])c(C=CC(=O)c2ccccn2)c1	·	-1	53*	·	·	98*	101*
O=C(Nc1ccc(N2CCN(C(=O)c3ccccc3)CC2)cc1)c1ccc([N+](=O)[O-])o1	·	5	5	·	·	·	·
NC(=O)c1ccc(-n2c(CCC(=O)O)ccc2-c2cccs2)cc1	0	-4	31*	3	-17	0	40*
CC(=O)N(c1ccc2oc(=O)sc2c1)S(=O)(=O)c1ccc(C(=O)O)cc1	-1	?	25*	1	21	-42	82*
Cc1cc(C)nc(N2N=C(C(C)(C)C)CC2=O)n1	0	-1	37*	0	19	7	26*
O=C(/C=C/c1ccc2c(c1)OCO2)c1cccnc1	2	0	28*	2	-18	63*	54*
O=C(Nc1cccc(-c2ccc(N3CCCCC3)nn2)c1)c1ccc(Br)o1	-7	0	11	-5	-39	·	·
CCN(Cc1ccccc1)S(=O)(=O)c1ccc(C(=O)N(CCCN(C)C)c2nc3c(F)cccc3s2)cc1	-3	9	12	2	17	·	·
CN1CCN(S(=O)(=O)c2cccc(C(=O)Nc3cc(C(N)=O)cc(C(N)=O)c3)c2)CC1	-1	-18	8	2	19	·	·
Cc1cnc(C(=O)OCC(=O)c2ccc(Cl)cc2)cn1	-7	-2	-1	1	20	·	·
Cc1cccc(NC(=O)C2CCN(S(=O)(=O)c3cccc4nsnc34)CC2)n1	-1	0	-1	-2	4	·	·
COC(C[C@@H]1O[C@H]1C(=O)COCc1ccccc1)OC	-2	30	31*	2	9	6	1

Source: PubChem
